# Where two headings read alike, the source gives them in different places.
# Experiments:
# [1] = cited from earlier work
# [2] = co-administered with lopinavir and ritonavir, healthy individuals; cited from earlier work
# [3] = co-administration of ketoconazole, single 0.5 mg riociguat, 16 healthy volunteers; cited from earlier work
# [4] = format: in vivo; conditions: human, plasma, 0.5 mg; for Tmax: adults with HIV
# In short: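 Adults with HIV on stable fixed-dose background ART for ≥6 weeks received a single oral 0.5 mg dose in the morning after a ≥10 h fast, then a further 4-h fast. Plasma was sampled at baseline and 0.5–48 h. Analysis was by HPLC-MS/MS with internal standards (LLOQ 2 µg/L). Cmax was derived non-compartmentally and summarised as geometric mean with %CV.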
# Safety and tolerability = format: in vivo, human
# In short: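 HIV-infected adults (n = 41 treated) on stable background ART received a single fasted oral 0.5 mg dose. Treatment-emergent adverse events, vital signs, ECG and laboratory parameters were recorded. Supine and/or sitting blood pressure was measured regularly, generally at the blood-sampling times (0.5–48 h post-dose).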
# [5] = cited from earlier work; remark: listed apart in the source
# [6] = format: in vivo, human; conditions: single 0.5 mg dose
# In short: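 Single oral 0.5 mg dose was given fasted on top of stable background ART, with plasma sampled to 48 h and assayed by HPLC-MS/MS. AUC(0–∞) was derived non-compartmentally. ANOVA on log-transformed AUC gave LS-mean ratios versus historical healthy-volunteer data (n = 80; fed and fasted states), re-transformed, with 90% CIs.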
# [7] = sildenafil 100 mg single dose with ritonavir 500 mg twice daily; cited from earlier work
# [8] = tadalafil 20 mg with ritonavir 200 mg twice daily; cited from earlier work
# [9] = single 0.5 mg dose, adults with HIV
# [10] = single 0.5 mg dose, adults with HIV, all background regimens, total n = 41
# [11] = single 0.5 mg dose, adults with HIV, background abacavir/dolutegravir/lamivudine (TRIUMEQ), n = 8
# [12] = single 0.5 mg dose, adults with HIV, background efavirenz/emtricitabine/tenofovir disoproxil (ATRIPLA), n = 8
# [13] = single 0.5 mg dose, adults with HIV, background elvitegravir/cobicistat/emtricitabine/tenofovir disoproxil (STRIBILD), n = 8
# [14] = single 0.5 mg dose, adults with HIV, background emtricitabine/rilpivirine/tenofovir disoproxil (COMPLERA), n = 8
# [15] = single 0.5 mg dose, adults with HIV, background ritonavir-boosted triple regimen, n = 9
smiles,measurement,setting,value
COC(=O)Nc1c(N)nc(-c2nn(Cc3ccccc3F)c3ncccc23)nc1N [M1],biologic activity relative to riociguat,[1],one-tenth to one-third
COc1ccccc1Oc1c(NS(=O)(=O)c2ccc(C(C)(C)C)cc2)nc(-c2ncccn2)nc1OCCO [bosentan],plasma concentrations on co-administration,[2],increased plasma concentrations
COC(=O)N(C)c1c(N)nc(-c2nn(Cc3ccccc3F)c3ncccc23)nc1N [riociguat],increase in mean AUC0-∞ compared with controls,[3],2.5 fold
same,Cmax,[4]; oral,14.2 to 20.4 ng/mL
same,Tmax,"[4]; oral, median tmax, range across the five background antiretroviral groups, single 0.5 mg dose",1 to 1.27 h
same,Tmax,"[4]; po, tmax, single 0.5 mg oral dose, background abacavir/dolutegravir/lamivudine (TRIUMEQ), median (range), n = 8",1.27 h
same,Tmax,"[4]; po, tmax, single 0.5 mg oral dose, background efavirenz/emtricitabine/tenofovir disoproxil (ATRIPLA), median (range), n = 8",1 h
same,Tmax,"[4]; po, tmax, single 0.5 mg oral dose, background elvitegravir/cobicistat/emtricitabine/tenofovir disoproxil (STRIBILD), median (range), n = 8",1.03 h
same,Tmax,"[4]; po, tmax, single 0.5 mg oral dose, background emtricitabine/rilpivirine/tenofovir disoproxil (COMPLERA), median (range), n = 8",1.03 h
same,Tmax,"[4]; po, tmax, single 0.5 mg oral dose, background ritonavir-boosted triple regimen, median (range), n = 8",1.03 h
same,AEs considered related to riociguat,"Safety and tolerability; headache and stomach cramps, all resolved by study end",Four AEs were considered related to riociguat in three participants
same,AEs related to decreased blood pressure or hypotension,Safety and tolerability; [9],No AEs related to decreased blood pressure or hypotension were reported
same,"changes in vital signs, electrocardiogram, or laboratory parameters",Safety and tolerability; [9],No clinically significant changes
same,intensity of AEs,Safety and tolerability; [9],mild or moderate
same,tolerability,"Safety and tolerability; single 0.5 mg dose, adults with HIV on stable background ART",well tolerated
same,"serious AEs, AEs leading to discontinuation, or deaths","Safety and tolerability; single 0.5 mg dose, adults with HIV, n = 41","no serious AEs, AEs leading to discontinuation, or deaths"
same,participants with headache,"Safety and tolerability; single 0.5 mg dose, adults with HIV, n = 41 (four participants)",10%
same,participants with a treatment-emergent AE,"Safety and tolerability; single 0.5 mg dose, adults with HIV, n = 41 (ten participants)",24%
same,participants with fatigue,"Safety and tolerability; single 0.5 mg dose, adults with HIV, n = 41 (two participants)",5%
same,Any AE,Safety and tolerability; [10],10 (24) n (%)
same,Diarrhea,Safety and tolerability; [10],1 (2) n (%)
same,Dizziness,Safety and tolerability; [10],1 (2) n (%)
same,Fatigue,Safety and tolerability; [10],2 (5) n (%)
same,Headache,Safety and tolerability; [10],4 (10) n (%)
same,Lip swelling,Safety and tolerability; [10],1 (2) n (%)
same,Oral paresthesia,Safety and tolerability; [10],1 (2) n (%)
same,Oropharyngeal pain,Safety and tolerability; [10],1 (2) n (%)
same,Pain,Safety and tolerability; [10],1 (2) n (%)
same,Pyrexia,Safety and tolerability; [10],1 (2) n (%)
same,Upper abdominal pain,Safety and tolerability; [10],1 (2) n (%)
same,Urethritis,Safety and tolerability; [10],1 (2) n (%)
same,Any AE,Safety and tolerability; [11],2 (25) n (%)
same,Diarrhea,Safety and tolerability; [11],0 n (%)
same,Dizziness,Safety and tolerability; [11],0 n (%)
same,Fatigue,Safety and tolerability; [11],1 (13) n (%)
same,Headache,Safety and tolerability; [11],1 (13) n (%)
same,Lip swelling,Safety and tolerability; [11],0 n (%)
same,Oral paresthesia,Safety and tolerability; [11],0 n (%)
same,Oropharyngeal pain,Safety and tolerability; [11],0 n (%)
same,Pain,Safety and tolerability; [11],0 n (%)
same,Pyrexia,Safety and tolerability; [11],1 (13) n (%)
same,Upper abdominal pain,Safety and tolerability; [11],0 n (%)
same,Urethritis,Safety and tolerability; [11],0 n (%)
same,Any AE,Safety and tolerability; [12],1 (13) n (%)
same,Diarrhea,Safety and tolerability; [12],0 n (%)
same,Dizziness,Safety and tolerability; [12],0 n (%)
same,Fatigue,Safety and tolerability; [12],0 n (%)
same,Headache,Safety and tolerability; [12],0 n (%)
same,Lip swelling,Safety and tolerability; [12],0 n (%)
same,Oral paresthesia,Safety and tolerability; [12],1 (13) n (%)
same,Oropharyngeal pain,Safety and tolerability; [12],0 n (%)
same,Pain,Safety and tolerability; [12],0 n (%)
same,Pyrexia,Safety and tolerability; [12],0 n (%)
same,Upper abdominal pain,Safety and tolerability; [12],0 n (%)
same,Urethritis,Safety and tolerability; [12],0 n (%)
same,Any AE,Safety and tolerability; [13],2 (25) n (%)
same,Diarrhea,Safety and tolerability; [13],0 n (%)
same,Dizziness,Safety and tolerability; [13],1 (13) n (%)
same,Fatigue,Safety and tolerability; [13],1 (13) n (%)
same,Headache,Safety and tolerability; [13],0 n (%)
same,Lip swelling,Safety and tolerability; [13],1 (13) n (%)
same,Oral paresthesia,Safety and tolerability; [13],0 n (%)
same,Oropharyngeal pain,Safety and tolerability; [13],0 n (%)
same,Pain,Safety and tolerability; [13],0 n (%)
same,Pyrexia,Safety and tolerability; [13],0 n (%)
same,Upper abdominal pain,Safety and tolerability; [13],0 n (%)
same,Urethritis,Safety and tolerability; [13],0 n (%)
same,Any AE,Safety and tolerability; [14],3 (38) n (%)
same,Diarrhea,Safety and tolerability; [14],0 n (%)
same,Dizziness,Safety and tolerability; [14],0 n (%)
same,Fatigue,Safety and tolerability; [14],0 n (%)
same,Headache,Safety and tolerability; [14],1 (13) n (%)
same,Lip swelling,Safety and tolerability; [14],0 n (%)
same,Oral paresthesia,Safety and tolerability; [14],0 n (%)
same,Oropharyngeal pain,Safety and tolerability; [14],1 (13) n (%)
same,Pain,Safety and tolerability; [14],1 (13) n (%)
same,Pyrexia,Safety and tolerability; [14],0 n (%)
same,Upper abdominal pain,Safety and tolerability; [14],0 n (%)
same,Urethritis,Safety and tolerability; [14],1 (13) n (%)
same,Any AE,Safety and tolerability; [15],2 (22) n (%)
same,Diarrhea,Safety and tolerability; [15],1 (11) n (%)
same,Dizziness,Safety and tolerability; [15],0 n (%)
same,Fatigue,Safety and tolerability; [15],0 n (%)
same,Headache,Safety and tolerability; [15],2 (22) n (%)
same,Lip swelling,Safety and tolerability; [15],0 n (%)
same,Oral paresthesia,Safety and tolerability; [15],0 n (%)
same,Oropharyngeal pain,Safety and tolerability; [15],0 n (%)
same,Pain,Safety and tolerability; [15],0 n (%)
same,Pyrexia,Safety and tolerability; [15],0 n (%)
same,Upper abdominal pain,Safety and tolerability; [15],1 (11) n (%)
same,Urethritis,Safety and tolerability; [15],0 n (%)
same,bioavailability,[5],> 90%
same,fraction of the dose eliminated by oxidative biotransformation,[5],27–71%
same,mean half-life,[5]; healthy individuals,approximately 7 h
same,mean half-life,[5]; patients with PAH,approximately 12 h
same,riociguat exposure (AUC) compared with historical healthy volunteers,[6]; administered with abacavir/dolutegravir/lamivudine,increased by approximately threefold
same,riociguat exposure (AUC) compared with historical healthy volunteers,[6]; administered with ritonavir-boosted triple regimen,slightly increased
same,riociguat exposure (AUC) compared with historical healthy volunteers,[6]; co-administered with efavirenz/emtricitabine/tenofovir disoproxil,similar
same,riociguat exposure (AUC) compared with historical healthy volunteers,"[6]; co-administered with efavirenz/emtricitabine/tenofovir disoproxil, listed as Riociguat",no apparent change
CCCc1nn(C)c2c(=O)[nH]c(-c3cc(S(=O)(=O)N4CCN(C)CC4)ccc3OCC)nc12 [sildenafil],increase in plasma AUC,[7],11 fold
CN1CC(=O)N2[C@H](c3ccc4c(c3)OCO4)c3[nH]c4ccccc4c3C[C@@H]2C1=O [tadalafil],change in Cmax,[8],no change
same,increase in single-dose exposure,[8],124%

# From article PMC6540510 (Pulmonary Circulation, 2019)
